In brackets after ≈: the same amount, converted by molar mass.
Key:
[1] = test system: Madin-Darby canine kidney (MDCK) cells with canine MDR1 knocked out; assay: MDCK permeability assay; type: in vitro ADME; settings: apical to basolateral direction
Outline: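 MDCK cells with endogenous canine MDR1 knocked out. Transport of the test compound was measured in the apical-to-basolateral direction. Permeability was reported in 10^-6 cm/s. Data were accepted only when compound recovery was 70%-130%.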

Kinetic solubility = type: physicochemical; settings: PBS buffer, pH 7.4, aqueous buffer, kinetic from dmso stock

| Structure (SMILES) | permeability (passive diffusion rate), level in words [1] | solubility kinetic at 24 h (Kinetic solubility) [µM] |
| --- | --- | --- |
| CN(Cc1cccnc1)C(=O)c1ccc([C@H]2[C@@H](F)[C@@H](F)C[C@@H](F)[C@H]2F)cc1 [J-2c'] | highly permeable |  |
| O=C(Cn1ccnc1)Nc1ccc(C2CCCCC2)cc1 [1c] | high |  |
| O=C(Nc1ccc([C@H]2[C@@H](F)[C@@H](F)C[C@@H](F)[C@H]2F)cc1)c1cn[nH]c1 [J-1b] |  | 136 (≈ 46.4 µg/mL) |

Next, values leading:

| permeability (passive diffusion rate), level in words [1] | solubility kinetic at 24 h (Kinetic solubility) [µM] | Structure (SMILES) |
| --- | --- | --- |
| high |  | CC(=O)N1CC(C(=O)Nc2ccc(C3CCCCC3)cc2)C1 [1i] |
| highly permeable |  | CN(Cc1cccnc1)C(=O)c1ccc(C2CCCCC2)cc1 [2c'] |

From paper PMC9465827 (ACS Medicinal Chemistry Letters, 2022)
